≈ marks a conversion by molar mass, not a printed value.

Test [1] deals with Gallus gallus. Put plainly: Compound tested in vivo for anti-coccidial activity which cleared number of chicks from parasite at 400 ppm in the diet. Format: functional. The essentials:
(§1)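 Week-old chicks were given a simultaneous infection of Eimeria tenella (Weybridge strain) and E. acervulina (Ongar strain). Compound was mixed into the diet at the stated ppm level. Activity against E. acervulina was judged from oocyst production at day 5. Treated-group weight gain was compared with controls.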

In test [2] the test system is Eimeria tenella. In words: In vitro minimum inhibitory concentration for Eimeria tenella in embryonic chick liver cells. The test is classed as functional. The essentials:
(§2)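 E. tenella (Weybridge strain) was grown in cultured embryonic chick liver cells. The minimum inhibitory concentration against parasite growth was determined, and toxicity to the host cells was recorded alongside it.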

Test [3] has as its system Detroit 98. Put plainly: Concentration that inhibited the growth of cultured human detroit 98 cells. The test is classed as functional. The settings on record: read-out: ED50 (the source's name). The essentials: (§3)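 Cloned Detroit 98 cells (human sternal marrow, ATCC CCL 18.1 derivative) or cloned mouse L cells (C3H/AN connective tissue) were grown as monolayers in modified Eagle's medium at 36 °C in a humidified CO2 incubator. Cells were exposed for 70-76 h, and control cultures reached at least two doublings. Total counts were made by electronic counter on replicate cultures. ED50 is the molar concentration giving 50% of control growth, read from a plot.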

Test [4] relates to L cells. In words: Concentration that inhibited the growth of Mouse L cells. The test is classed as functional. The settings on record: L929, read-out: ED50 (the source's name). The method in brief:
as §3

For test [5], the system named is Eimeria tenella. In words: Anti-coccidial activity which cleared number of chicks from parasite. The test is classed as functional. The essentials: as §1
Test [6] has as its system Gallus gallus. Put plainly: Compound tested in vivo for anti-coccidial activity which cleared number of chicks from parasite at 400 ppm in the diet; One chick out of five died and contained lesions due to parasite. The test is classed as functional.
The subject of test [7] is Gallus gallus. Put plainly: Compound tested in vivo for anti-coccidial activity which cleared number of chicks from parasite at 100 ppm in the diet; One chick out of five died and contained lesions due to parasite.
The species named for test [8] is Gallus gallus. Put plainly: In vitro minimum inhibitory concentration for Eimeria tenella in embryonic chick liver cells; Toxic. Format: functional. The essentials: as §2
In test [9] the test system is L cells. In words: Concentration that inhibited the growth of Mouse L cells. The test is classed as functional. The settings on record: L929, read-out: ED50 (the source's name). The essentials: as §3
For test [10], the system named is Detroit 98. Put plainly: Concentration that inhibited the growth of cultured human detroit 98 cells. Format: functional. The following applies: read-out: ED50 (the source's name). The essentials:
as §3

Test [11] deals with Gallus gallus. In words: Compound tested in vivo for anti-coccidial activity which cleared number of chicks from parasite at 200 p.p.m. in the diet.
The test system of test [12] is Gallus gallus. In words: Compound tested in vivo for anti-coccidial activity which cleared number of chicks from parasite at 400 ppm in the diet; Chicks showed decreased weight gain. Format: functional. The method in brief:
as §1

The species named for test [13] is Gallus gallus. Put plainly: In vitro minimum inhibitory concentration for Eimeria tenella in embryonic chick liver cells; Slightly toxic. The test is classed as functional. The essentials:
as §2

The test system of test [14] is Gallus gallus. Put plainly: Compound tested in vivo for anti-coccidial activity which cleared number of chicks from parasite at 25 p.p.m. in the diet. The test is classed as functional. The essentials:
as §1

As for `O=c1[nH]cnc2c1cnn2[C@@H]1O[C@H](CO)[C@@H](O)[C@H]1O`, in the test with Gallus gallus [1], the No. of chicks is on record as 0. In the test on Eimeria tenella [2], inhibition of growth (MIC) required 20 µg/mL (≈ 74.6 µM).
As for `OC[C@H]1OC(n2ncc3c(NCc4ccco4)ncnc32)[C@H](O)[C@@H]1O` (stereo not given in full), the EC50 worked out at 0.3 µM in the test with Detroit 98 [3] and 3 µM with L cells [4]. In addition, the lowest concentration to inhibit growth in the test on Eimeria tenella [2] (MIC) was 0.31 µg/mL (≈ 0.893 µM).
In the test with Eimeria tenella [5], `CNc1ncnc2c1cnn2C1O[C@H](CO)[C@@H](O)[C@H]1O` (stereo not given in full) came in with a No. of chicks of 0. The minimal inhibitory concentration (MIC) with Eimeria tenella [2] was determined as 0.31 µg/mL (≈ 1.1 µM).
On to `NNc1ncnc2c1cnn2C1O[C@H](CO)[C@@H](O)[C@H]1O` (stereo not given in full), for which the results for the EC50 in the test with Detroit 98 [3] and in the test with L cells [4] were 20 µM and 100 µM, respectively. The same compound showed a No. of chicks in the test on Gallus gallus [6] of 0. Also, in the test on Eimeria tenella [2], the MIC came out at 5 µg/mL (≈ 17.7 µM).
With `CCCCCCCCNc1ncnc2c1cnn2C1O[C@H](CO)[C@@H](O)[C@H]1O` (stereo not given in full), the No. of chicks in the test with Gallus gallus [7] is listed as 0. In the test with Eimeria tenella [2], this compound had an MIC of 5 µg/mL (≈ 13.2 µM).
In the test listed under Gallus gallus [8], `O=C(Nc1ncnc2c1cnn2C1O[C@H](CO)[C@@H](O)[C@H]1O)c1ccccc1` (stereo not given in full) displayed an MIC of 5 µg/mL (≈ 13.5 µM). For the same compound, the No. of chicks in the test with Eimeria tenella [5] is 0. Moreover, the EC50 in the test on L cells [9] and in the test on Detroit 98 [10] was over 100 µM each time.
`OC[C@H]1OC(n2ncc3c(NCc4ccccc4)ncnc32)[C@H](O)[C@@H]1O` (stereo not given in full) returned a No. of chicks in the test on Eimeria tenella [5] of 0. Also, the minimal inhibitory concentration (MIC) with Eimeria tenella [2] is 0.31 µg/mL (≈ 0.867 µM).
On to `CCCCCCN(CCCCCC)c1ncnc2c1cnn2C1O[C@H](CO)[C@@H](O)[C@H]1O` (stereo not given in full), for which the EC50 in the test with Detroit 98 [3] and in the test with L cells [4] was 50 µM in each case. This compound also registered a No. of chicks in the test with Eimeria tenella [5] of 1. Moreover, the MIC against Eimeria tenella [2] was over 20 µg/mL.
For `CCCCN(CC)c1ncnc2c1cnn2C1O[C@H](CO)[C@@H](O)[C@H]1O` (stereo not given in full), the No. of chicks in the test with Eimeria tenella [5] was 0. The MIC in the test on Eimeria tenella [2] stood at 5 µg/mL (≈ 14.2 µM).
In the test with Gallus gallus [11], `CN(C)c1ncnc2c1cnn2C1O[C@H](CO)[C@@H](O)[C@H]1O` (stereo not given in full) displayed a No. of chicks of 2. For the same compound, inhibition of growth against Eimeria tenella [2] (MIC) required 5 µg/mL (≈ 16.9 µM).
In the test with Gallus gallus [12], `CCN(CC)c1ncnc2c1cnn2C1O[C@H](CO)[C@@H](O)[C@H]1O` (stereo not given in full) gave a No. of chicks of 1. In addition, the minimum inhibitory concentration (MIC) against Eimeria tenella [2] was determined as 5 µg/mL (≈ 15.5 µM).
`CCCCCCNc1ncnc2c1cnn2C1O[C@H](CO)[C@@H](O)[C@H]1O` (stereo not given in full): the No. of chicks in the test on Eimeria tenella [5] worked out at 0. In addition, in the test with Eimeria tenella [2], inhibition of growth (MIC) required 1.25 µg/mL (≈ 3.56 µM).
In the test with Gallus gallus [1], `OC[C@H]1OC(n2ncc3c(N4CCOCC4)ncnc32)[C@H](O)[C@@H]1O` (stereo not given in full) returned a No. of chicks of 0. Moreover, inhibition of growth in the test filed under Gallus gallus [13] (MIC) required 20 µg/mL (≈ 59.3 µM).
As for `CC(C)=CCNc1ncnc2c1cnn2C1O[C@H](CO)[C@@H](O)[C@H]1O` (stereo not given in full), the EC50 with Detroit 98 [3] was 1.5 µM; with L cells [4], over 100 µM. Besides, the No. of chicks with Gallus gallus [14] and in the test on Eimeria tenella [5] was 0 each time. Further, the minimal inhibitory concentration (MIC) against Eimeria tenella [2] was 5 µg/mL (≈ 14.9 µM).
For the compound `CCNc1ncnc2c1cnn2C1O[C@H](CO)[C@@H](O)[C@H]1O` (stereo not given in full), in the test on Gallus gallus [1], the No. of chicks was 1. Besides, in the test with Eimeria tenella [2], the minimum inhibitory concentration (MIC) is 5 µg/mL (≈ 16.9 µM).
Turning to `OC[C@H]1OC(n2ncc3c(NC4CCCC4)ncnc32)[C@H](O)[C@@H]1O` (stereo not given in full), in the test with Eimeria tenella [5], the No. of chicks amounted to 5. Moreover, the MIC against Eimeria tenella [2] stood at 0.31 µg/mL (≈ 0.924 µM).
In turn, `CCCCNc1ncnc2c1cnn2C1O[C@H](CO)[C@@H](O)[C@H]1O` (stereo not given in full) displayed a No. of chicks in the test with Eimeria tenella [5] of 0. This compound registered an MIC in the test with Eimeria tenella [2] of 1.25 µg/mL (≈ 3.87 µM).
The compound `OC[C@H]1OC(n2ncc3c(NCCc4ccccc4)ncnc32)[C@H](O)[C@@H]1O` (stereo not given in full) yielded a No. of chicks with Gallus gallus [7] of 0. Moreover, the MIC against Eimeria tenella [2] was 5 µg/mL (≈ 13.5 µM).
On to `Nc1ncnc2c1ncn2[C@@H]1O[C@H](CO)[C@@H](O)[C@H]1O` [ADENOSINE], for which the EC50 with Detroit 98 [3] was determined as 0.08 µM; in the test on L cells [4] it was 0.3 µM. For the same compound, in the test filed under Gallus gallus [8], it took 20 µg/mL (≈ 74.8 µM) to inhibit growth (MIC). Moreover, in the test with Eimeria tenella [5], the No. of chicks is listed as 0.
